The record followed here is ChEMBL document CHEMBL4513216, “Probing the Open Global Health Chemical Diversity Library for Multistage-Active Starting Points for Next-Generation Antimalarials” (ACS Infect Dis, 2020).

Structures are written as SMILES.

A short description of this data set: Toxicity liver stage against HepG2, at 10uM. The format is cell-based. Set-up: test concentration 10 uM, cell line HepG2-A16-CD81EGFP. The settings on record: human, HepG2-A16-CD81EGFP cells; read-out: INHIBITION
The gist of the method: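 Uninfected HepG2-A16-CD81EGFP cells, 3 × 10^3 per well, 1536-well, plated on prespotted compound at 10 μM final, parasite-free screening media added to match infected plates; puromycin 10 μM positive, DMSO 0.5% negative; run in parallel with 48 h PbLuc assay at 37 °C, 5% CO2; viability by CellTiter-Glo luminescence, normalized to controls.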
As to `Cc1nc(CSCCC(=O)NCCNC(=O)OC(C)(C)C)cs1`, the cytotoxicity at 10 µM is -2.3%.
The value for `Cc1cccc(CSc2ncc(Br)c(C(=O)O)n2)c1` was -9.41%; that for `CS(=O)(=O)N1CCN(C(=O)c2cc(-c3ccco3)cs2)CC1` was 4.73%.
The value for `Cc1nc(C2CCN(Cc3ncc[nH]3)CC2)no1` was -28%; that for `CCc1cc(CNC(=O)Nc2cc(F)cc(N3CCCC3)c2)on1` was 4.79%; that for `Cc1nc(C(=O)Nc2cc(N3CCNC3=O)ccc2Cl)cs1` was -1.33%.
The value for `Cn1ccc(C(=O)Nc2nc(-c3ccc4c(c3)CCO4)cs2)cc1=O` was -9.46%; that for `CC1(c2ccccc2)CCC(=O)N(CCN2CCOC2=O)C1` (stereo not drawn) was 3.37%.
As to `Cc1cc(N2CCCC2Cn2nc(C)cc2C)n2ncnc2n1` (stereo not drawn), the cytotoxicity at 10 µM was -2.74%.
The value for `Cc1c(NC(=O)NCC(C)N2CCOCC2)cccc1OC(F)F` (stereo not drawn) was -2.88%; that for `CC(C)Oc1ccccc1CNC(=O)N1CCC(n2cncn2)CC1` was 2.38%.
To `Cc1noc(C2CCN(CC(=O)N3CCNC(=O)C3)CC2)n1` belongs 2.41%.
Take `CN1CCN(c2ccc(NS(=O)(=O)c3ccc(Br)s3)cc2C(=O)O)CC1`: the cytotoxicity at 10 µM is -4.5%.
To `Cn1cnnc1C1CCCN(C(=O)c2ccccn2)C1` (stereo not drawn) belongs -8.31%.
To `Cn1cccc1C(=O)NCc1cnc2n1CCN(C(N)=O)CC2` belongs 0.312%; to `CC1(c2ncc(CN3CCOCC3)cn2)CCCCO1` (stereo not drawn), 6.08%; to `Cc1cc(NC(=O)CNC2CCc3ncnn3C2)on1` (stereo not drawn), 6.47%.
Regarding `Nc1ncccc1CN1CCOCC1CC(=O)NCc1ccccn1` (stereo not drawn), the cytotoxicity at 10 µM is 9.66%.
The value for `CC1(C)O[C@@](C)([C@H]2CC3(CCN(c4cnccn4)CC3)CO2)CC[C@@H]1O` was 5.53%; that for `O=C(NCCNc1ccc(C(F)(F)F)cn1)c1cncc(Br)c1` was 2.24%.
To `COc1cccc2c1OCC(Cc1cnc(N)c(C)c1)C2` (stereo not drawn) belongs 3.36%; to `COC(=O)c1sccc1S(=O)(=O)N1CCC(Oc2cccc(C)n2)CC1`, 6.48%.
The value for `CN(C)c1cc(N(C)Cc2cc(C(C)(C)C)n[nH]2)ncn1` was -0.629%.
In the case of `CCc1ccc(C(=O)N2CC[C@H](Oc3cccnc3C)[C@@H](O)CC2)cc1`, the cytotoxicity at 10 µM turned out to be 8.24%.
The value for `NCC1CCCCN1Cc1cc(O)c2cccc(F)c2n1` (stereo not drawn) was -18.2%; that for `CC(c1ccco1)N(C(=O)CNc1ccc(C#N)cc1)C1CC1` (stereo not drawn) was 7.79%; that for `Cc1cc(C(=O)N2CCC(C)CC2)ccc1NS(C)(=O)=O` was 3.09%.
The value for `CN1CCC(c2cccc(NCc3ccncc3)n2)CC1` was 6.08%; that for `COc1cc(C)nc(N2CCN(C(=O)c3ccc[nH]3)CC2)n1` was -5.11%; that for `Fc1cccc(-c2nc(CN3CCCC3Cn3cncn3)co2)c1` (stereo not drawn) was -5.61%.
Regarding `Cc1noc(C)c1-c1cncc(C2CCCN2Cc2cn(C)cn2)n1` (stereo not drawn), the cytotoxicity at 10 µM is -20.4%.
The value for `NCc1cnn(-c2ccccc2C(=O)NCCc2ccccn2)c1` was -19.5%; that for `O=C(N1CCC(O)(C(F)(F)F)C1)C1(c2ccc(Cl)cc2)CC1` (stereo not drawn) was 9.64%; that for `CN1CCCc2cc(CNC(=O)c3ccc(-n4cnnc4)cc3)ccc21` was -4.9%.
On to `CCc1ccc(CN2CCC(c3ccccc3C(=O)O)C2)nc1` (stereo not drawn), for which the cytotoxicity at 10 µM was found to be 1.69%.
Consider `CCOc1cccc(CSC(C)c2nc(C)no2)n1` (stereo not drawn), for which the cytotoxicity at 10 µM is -22.6%.
The value for `O=C1COC2(CCN(C(=O)c3ccco3)CC2)CN1Cc1ccccn1` was 6.45%; that for `CNC(=O)CN1CCC(OCc2ccc(Cl)c(Cl)c2)CC1` was -14.4%.
To `CCn1ccc(-c2nnc(SCC(=O)Nc3ccc(C)cc3)n2CC)n1` belongs 5.11%; to `CCN(CC)C1CCN(C(=O)NCc2c(C)noc2C)CC1`, -3.71%.
Take `CCc1noc(CNc2ccc(C(=O)N3CCCC3)cc2C)n1`: the cytotoxicity at 10 µM is -8.25%.
The value for `CCOC(=O)[C@@H]1[C@@H](c2ccccc2)CN2CCN(C(=O)N(C)C)C[C@H]12` was 14.8%.
The value for `CCC(C#N)NC(=O)CCNC(=O)C(C)(C)C` (stereo not drawn) was -1.55%.
The value for `Cc1ccc(F)c(C(=O)Nc2c(C(N)=O)n[nH]c2C)c1` was -0.587%.
`Cc1nn(C)cc1-c1nn2c(C(F)(F)F)nnc2s1`: the cytotoxicity at 10 µM stood at 2.48%.
For `O=C(O)c1cc2c(nc1NCC1CC1)CCN(C1CCOC1)CC2` (stereo not drawn), the cytotoxicity at 10 µM was 7.83%.
The value for `CCN1CCN(CCNC(=O)c2sc(C)nc2C)CC1` was 0.927%.
To `COCc1nc(C(=O)N2CCCC2c2cccc(C)c2)cs1` (stereo not drawn) belongs -8.93%.
The value for `O=C(c1ccno1)N1CC(c2nc(-c3ccco3)no2)C1` was -11.3%; that for `CC(C)C[C@H](NCc1cc(O)c2cccc(F)c2n1)C(N)=O` was 5.71%; that for `c1ccc(-c2cnc(CN3CCCC3Cn3cccn3)o2)cc1` (stereo not drawn) was -13.6%.
For `CSc1[nH]nc(NC(=O)c2cccs2)c1C#N`, the cytotoxicity at 10 µM is -1.04%.
To `Cn1c(C(F)(F)F)nn(CCNC(=O)c2cnc3ccccc3n2)c1=O` belongs -20%.
To `OC(CN1CCN(CCOCC(F)(F)F)CC1)c1ccccc1` (stereo not drawn) belongs -7.99%; to `O=c1cc(Cn2cncn2)nc2n1CCCN(Cc1ccco1)C2`, 7.61%.
`CCNS(=O)(=O)C1CCN(C(=O)c2ccc(F)cc2)C1` (stereo not drawn): the cytotoxicity at 10 µM came to 7.98%.
The value for `O=C(Cc1ccc2c(c1)OCCO2)NC1CCCC1` was -3.07%; that for `CCOc1ncccc1CNC(=O)NCC(O)c1ccccc1OC` (stereo not drawn) was -6.85%; that for `CSCCC(CO)NC(=O)c1ccc2[nH]/c(=N\S(C)(=O)=O)sc2c1` (stereo not drawn) was -6.96%.
To `CCc1nnc(NC(=O)c2ccc(C3CCCN3CC(C)C)s2)s1` (stereo not drawn) belongs 2.14%.
To `CCCn1cc(CN2CCCC2c2cccc(-n3ccnc3)n2)cn1` (stereo not drawn) belongs -19.6%.
Take `CC(C)c1nc(CN2CCN(Cc3ccccn3)CC2)cs1`: the cytotoxicity at 10 µM was -4.41%.
As to `Cc1cccnc1NCCNc1cc(C(C)C)nc2ccnn12`, the cytotoxicity at 10 µM was -5.29%.
To `CCOCC(O)c1nc2c([nH]1)CC(C)(C)CNC2=O` (stereo not drawn) belongs 4.71%.
The value for `COc1ccc(S(=O)(=O)N2CCN(C)c3ncccc3C2)cc1` was -110%; that for `COCCN(C)c1ccc(NCc2ccsc2)nc1` was -5.2%.
For `COC1(CNC(=O)c2ccc3nsnc3c2)CCSC1` (stereo not drawn), the cytotoxicity at 10 µM was -1.36%.
The value for `Cc1cc(N2CCN(C(=O)Cc3c(C)nc(C)[nH]c3=O)CC2)cc(C)n1` was 9.66%; that for `Cc1ccc2nc(-c3nc4c([nH]3)CC(C)(C)CNC4=O)cn2c1` was 5.31%.
To `CCOCC(O)CN1CCN(C(=O)c2cccc(OC)c2)CC1` (stereo not drawn) belongs -0.874%; to `CCOc1c(F)cccc1C(=O)N(CC)C(C)c1cccnc1` (stereo not drawn), 11.8%; to `CCN1CC[C@]2(CN(C(=O)[C@H]3CCCO3)C[C@H]2c2ccccc2)C1=O`, 5.98%.
To `Cc1ccc(C(=O)NCc2ccnc(N3CCN(C)CC3)c2)cn1` belongs -2.07%; to `Cc1cnn(CCC(=O)NC2CCc3nc(C)cn3C2)c1` (stereo not drawn), 0.132%.
In the case of `C/C(=C\c1ccco1)CN(C)C(C)c1ccccn1` (stereo not drawn), the cytotoxicity at 10 µM was -3.49%.
To `CCc1nc(CCNC(=O)NC2CCSCC2)cs1` belongs -5.55%.
Consider `Cc1cc(C(=O)NCC(=O)N2CCOCC2)nn1C(C)(C)C`, for which the cytotoxicity at 10 µM is -3.44%.
To `Cc1nc(C)c(CN2CCOC[C@H](Oc3cnccn3)C2)s1` belongs -5.33%; to `CCC(=O)Nc1ccc(F)c(S(=O)(=O)NC(C)(C)C)c1`, -1.74%.
Turning to `CNS(=O)(=O)c1ccc(CN(C)Cc2nc3ccc(F)cc3[nH]2)cc1`, the cytotoxicity at 10 µM worked out at 17.2%.
To `Cn1cnc(S(=O)(=O)NCCN2CCCCCC2)c1Cl` belongs -17.2%; to `Cc1cnc(CN(C)C2CCN(Cc3sc(C)nc3C)C2)o1` (stereo not drawn), 3.45%.
Consider `CCOC(=O)N1CCN(C(=O)C(C)n2ccnc2C(C)C)CC1` (stereo not drawn), for which the cytotoxicity at 10 µM is -9.28%.
The value for `O=C(c1ccnc(-n2cnnc2)c1)N1CCCC2(CCOC2)C1` (stereo not drawn) was -15.1%; that for `Cc1cc(CN2CCC(CNC(=O)c3ccc(C#N)cc3)C2)[nH]n1` (stereo not drawn) was -138%; that for `Cc1ncccc1OC1(C(=O)NCCc2ccccn2)CCNCC1` was 1.83%.
To `C=C(C)COc1cccc(CNC(CC(C)C)c2ncnn2C)c1` (stereo not drawn) belongs 1.16%; to `Cc1cc(NC(=O)CCN2CCCC2Cn2cncn2)no1` (stereo not drawn), 4.26%.
Consider `CCN1CC(O)CN(C(=O)c2cccc(C(F)(F)F)c2)CC1=O` (stereo not drawn), for which the cytotoxicity at 10 µM stood at 4.04%.
Consider `CCCn1cc(NC(=O)c2ccc(S(C)(=O)=O)cc2)ccc1=O`, for which the cytotoxicity at 10 µM was -13.1%.
The value for `CCOc1ccnc(N2CCN(C(=O)c3cnc[nH]3)CC2)n1` was -2.06%; that for `Cc1cccc(CN2CCC3(CCCN(C(=O)N(C)C)C3)C2=O)n1` (stereo not drawn) was 1.44%; that for `CCC(=O)N1CCCC1c1n[nH]cc1-c1ccccc1F` (stereo not drawn) was -3.02%.
To `Cc1nc(CN2CCc3ncnc(-c4ccncc4)c3CC2)cs1` belongs -70%; to `Cn1c2c(c(=O)n1C)CN(C(=O)c1cccc(F)c1)CCC2`, -101%.
The value for `CC(C)(O)CNC(=O)NCc1nccn1CCc1ccccc1` was 3.04%; that for `COc1ccccc1CN1CC(OC)CN(C(=O)OCC(C)C)CC1=O` (stereo not drawn) was -12%; that for `CC(=O)Nc1cccc(CN2CCN(C3=NCC(C)(C)S3)CC2)c1` was 0.955%.
